GSK3B inh: human GSK3beta kinase inhibition | P49841 | activity score (negative = inhibition), % at 10 µM | GST-GSK3beta kinase, ADP-Glo luminescence, 60 min; stronger effect = lower value | hit rate 0.038% among 300,000;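 active = more than half of replicate wells score below -50%, meaning over 50% inhibition versus plate controls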;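 also: 0% = median DMSO wells and -100% = median GW8510 positive control wells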
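Assay system: GST-fused GSK3beta enzyme, cell-free / Medium: Tris pH 7.5 buffer with MgCl2, DTT, BSA, heparin / Also added: peptide substrate plus 25 µM ATP (final) / Compound: 10 µM single point / Timing: kinase reaction with compound 60 min at room temperature / Detection: ADP-Glo luminescence / Benchmarks: DMSO neutral wells and GW8510 at 20 µM as positive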
LANA-H2A inh: blocks KSHV LANA binding to histone H2A/H2B; Q9QR71; cell-free LANA-H2A/H2B peptide, fluorescence polarization; inhibition, % (test concentration not listed); hit rate 0.6% among 320,000; in the data active = inhibition mostly above about 10%, no sharp cut-off; inactive = mostly below about 6.7%
STK33 inh: inhibitors of human STK33 kinase; purified STK33, MBP phosphorylation, ADP-Glo luminescence; Q9BYT3; AID 2661; hit rate 0.073% among 320,000; inhibition, % at 10 µM;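 active = inhibition at or above 25%, using the most active replicate where run in duplicate; inactive = inhibition below 25%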
GSK3A inh: blocks human GSK-3 alpha kinase; hit rate 0.1% among 320,000; ADP-Glo luminescence, 60 min; inhibition, % at 10 µM; P49840;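 active = more than half of replicates show inhibition above 20%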;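 also: GST-tagged GSK-3 alpha with peptide substrate and 25 µM ATP; 0% = DMSO neutral wells and 100% = GW8510 positive control wells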
Hep lipid drop: hepatic lipid droplet formation modulation | AML12 mouse hepatocytes, oleate lipid droplets, BODIPY imaging | inhibition, % at 6.5 µM | hit rate 0.4% among 240,000 | AID 1656;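 active = lipid droplet intensity inhibited by at least 50%, with more than 500 cells counted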
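Test system: AML12 hepatocytes (mouse); reagent: oleate loading, 100 µM; dosing: one dose, 6.5 µM compound; incubation: overnight exposure; signal: fluorescence imaging, 20x objective, two fields per well; read-out basis: % inhibition of corrected integrated BODIPY droplet signal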
TAG inh: inhibitors of triacylglycerol accumulation | inhibition, % at 12.5 µM | AID 651582 | H9c2 cells, Nile Red lipid (TAG) fluorescence; cells loaded with 200 µM oleic acid | hit rate 0.66% among 230,000;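 active = pattern-corrected inhibition of lipid staining of at least 50% with the nuclear-stain viability signal not falling by more than 50%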;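 also: 0% = DMSO wells and 100% = triacsin C control wells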
H9c2 TAG conf: triacylglycerol accumulation inhibition, confirmation. shares compounds with TAG inh. H9c2 lipid accumulation, Nile Red fluorescence; cells loaded with 200 µM oleic acid. inhibition, % at 12.5 µM. hit rate 71% among 990;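 active = mean inhibition across replicates of 40% or more; inactive = mean inhibition below 40%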;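 also: plate controls were DMSO only wells for no effect and Triacsin C treated wells for full effect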
* hit, by the source's call; ? = inconclusive; . = not tested or not shown. The list is not random: actives were taken first. Their share in the collection is about 1.3%.

SMILES	GSK3B inh	LANA-H2A inh	STK33 inh	GSK3A inh	Hep lipid drop	TAG inh	H9c2 TAG conf
COc1ccc(/C=N/NC(=O)NC23CC4CC(CC(C4)C2)C3)c(OC)c1	2	0	0	-3	-3	.	.
Cc1cc(=O)oc2cc(NC(=O)c3cccc(Br)c3)ccc12	-5	0	-1	4	-13	69*	52*
COc1ccc(CCc2ccc3ccccc3n2)cc1	.	.	.	.	.	-13	.
CC(C)CNS(=O)(=O)c1ccc(CCC(=O)Nc2cc(Cl)ccc2Oc2ccccc2)cc1	-6	-3	6	3	40	55*	36
CCCCCCSc1cc(-c2nc3ccc(Cl)cn3c2NC2CCCCC2)ccc1OC	4	1	0	.	.	66*	44*
COc1cc([C@@H]2c3cc4c(cc3[C@H](O)[C@H]3COC(=O)[C@H]23)OCO4)cc(OC)c1OC	-1	-10	0	-3	?	50*	49*
COc1ccc(-n2nc(C(=O)Nc3ccc(OC)c(OC)c3)c3c4ccccc4n(C)c3c2=O)cc1	-5	5	0	-3	-2	82*	29
CC1(C)c2[nH]c3ccccc3c2C[C@@H]2C(=O)N(Cc3ccc(F)cc3)C(=O)N21	-1	5	-1	-1	.	-3	.
Cc1ccccc1CN1CCC(Oc2ccc(C(=O)NCc3ccccn3)cc2)CC1	-1	-5	0	-1	-17	.	.
CN(C)S(=O)(=O)c1ccc(S(=O)(=O)N(CC(=O)Nc2ccccc2)Cc2ccco2)cc1	0	2	1	3	.	32	.
COc1ccc(C2=C(C=Nc3c(C)n(C)n(-c4ccccc4)c3=O)C(c3ccccc3C)c3ccccc3O2)cc1OC (centres undefined)	-2	-1	-1	-1	8	61*	32
COc1cc(/C=C2/NC(=O)N(Cc3ccccc3F)C2=O)ccc1Oc1ccc([N+](=O)[O-])cn1	1	3	-3	-5	16	11	.
Cn1cc(CN2CCC(C(=O)NC(c3ccc(F)cc3)c3ccc4ccccc4n3)CC2)c2ccccc21 (centres undefined)	.	.	.	.	.	103*	98*
COc1ccc2[nH]c3c(c2c1)CCN1C(=O)C(CC(=O)NCC24CC5CC(CC(C5)C2)C4)C[C@H](C(=O)N(C(C)C)C(C)C)[C@@]31C (some centres undefined)	.	.	.	.	.	51*	59*
Cc1cc2c(cc1C)CSC(c1ccccc1OC(=O)C(C)C)SC2	-3	2	0	1	.	52*	24
Cc1ccc(-c2cc(C(F)F)n3ncc(C(=O)Nc4c(C)nn(Cc5c(Cl)cccc5Cl)c4C)c3n2)cc1	-1	-3	12	15	.	89*	47*
CCOc1ccc(CCNC(=O)C2CCN(S(=O)(=O)CC)CC2)cc1OCC	1	0	0	3	.	.	.
O=C(COc1ccccc1[N+](=O)[O-])N/N=C/c1ccncc1	0	-2	0	5	2	13	.
CCOC(=O)Cc1ccc(Nc2nc3cc(-c4sccc4C)sc3c(=O)n2C)cc1	.	.	.	.	.	51*	71*
Cc1ccc(S(=O)(=O)CCC(=O)OCC(=O)N2c3ccccc3NC(=O)C2(C)C)cc1	2	-5	0	-3	.	8	.
O=C(CSc1cccc2cccnc12)Nc1ccccc1F	1	3	-2	-2	-4	73*	-1
Cc1ccc(NC(=O)c2ccc(CN3CC(=O)N4CCCCC4C3=O)cc2)c(C)c1 (centres undefined)	2	4	0	2	1	-12	.
COC(=O)[C@@H](Cc1ccccc1)N(Cc1ccccc1)S(=O)(=O)N(Cc1ccccc1)[C@H](Cc1ccccc1)C(=O)OC	.	7	0	0	.	12	.
O=C(CCC1CCCC1)Nc1ccc(OCC(=O)N2CCOCC2)cc1	1	1	1	-1	34	51*	36
Cc1cccc(Oc2nc(-c3ccccn3)nc3ccccc23)c1	0	-3	1	0	3	66*	46*
